Assay results collected from several papers.
Target: Serine/threonine-protein kinase SIK2 (SIK2, Homo sapiens, UniProt Q9H0K1)

CNC(=O)Nc1ccc2c(c1)[C@@]1(CC2)OC(=O)N(CC(=O)N(Cc2ccc(F)cc2)[C@@H](C)C(F)(F)F)C1=O — remaining binding (cell-free assay; competition with immobilised ligand; 1 µM): 88%
C[S+]([O-])c1ccc(-c2nc(-c3ccncc3)c(-c3ccc(F)cc3)[nH]2)cc1 (stereo not drawn) — remaining signal (cell-free assay; 0.5 µM): 82.1%
CC(C)(C)c1nc(-c2cccc(NS(=O)(=O)c3c(F)cccc3F)c2F)c(-c2ccnc(N)n2)s1 — remaining activity (enzyme activity; inhibitor; radiometric; 1 µM): 98%
COc1cc2ncnc(Nc3ccc(Oc4ccccc4)c(C)c3C)c2cc1OC — inhibition (enzyme activity; inhibitor; 1 µM): 0%
Cc1nccc(COC(=O)N2C[C@@H]3[C@@H](CNC(=O)c4ccc5[nH]nnc5c4)[C@@H]3C2)n1 — remaining binding (cell-free assay; competition with immobilised ligand; 1 µM): 92%
COc1cc(Nc2c(C#N)cnc3cc(OCCCN4CCN(C)CC4)c(OC)cc23)c(Cl)cc1Cl — remaining signal (cell-free assay; 0.5 µM): 1.93%
CCOc1cc(-c2nncn2C)ccc1Nc1ncc2cc(C)nc(NCC(C)(C)C)c2n1 — inhibition (enzyme activity; inhibitor; FRET; 1 µM): < 15%
COc1cc(/C=C/C(=O)CC(=O)/C=C/c2ccc(O)c(OC)c2)ccc1O — activity vs control (enzyme activity; inhibitor; 1 µM): 83%
COc1cc(Cl)c(C(=O)N[C@@H](CN[C@H]2CC[C@@H](N)CC2)Cc2ccc(C#N)cc2)cc1-c1ccc(CN[C@H](C)c2ccc(C)cc2)o1 — remaining activity (enzyme activity; inhibitor; 1 µM): 96%
Cc1nc(C2CCN(C(=O)c3ccc(OC(F)(F)F)cc3N)CC2)c2ncc(N3CCN(C)CC3)cc2n1 — remaining binding (cell-free assay; competition with immobilised ligand; 1 µM): 100%
N#CCCc1ccc2c(c1)-c1[nH]c3ccc([N+](=O)[O-])cc3c1CC(=O)N2 — remaining signal (cell-free assay; 0.5 µM): 44.2%
O=C(Nc1cccnn1)N1CCC(=Cc2cccc(Oc3ccc(C(F)(F)F)cn3)c2)CC1 — remaining binding (cell-free assay; competition with immobilised ligand; 1 µM): 100%
FC(F)(F)Oc1cccc(-c2cnc3ccc(-c4ccncc4)nn23)c1 — activity vs control (enzyme activity; inhibitor; radiometric; 5 µM): 69%
O=C(Nc1cnn(-c2csc(C(=O)NC3COC3)c2)c1)Nc1c(F)cccc1Cl — remaining activity (enzyme activity; inhibitor; 5 µM): 95.8%
CNCc1ccccc1-c1csc([C@@H](C)Nc2nc(C)nc3cc(OC)c(OC)cc23)c1 — remaining binding (cell-free assay; competition with immobilised ligand; 1 µM): 100%
COc1cc(-c2cc(-c3ccc(N4CCNCC4)cc3)cnc2N)cc(OC)c1OC — inhibition (enzyme activity; inhibitor; 1 µM): 82%
O=C(Nc1cnn(-c2csc(C(=O)NC3COC3)c2)c1)Nc1ccccc1Cl — remaining activity (enzyme activity; inhibitor; 5 µM): 97%
CC/C(=N\NC(=O)NCc1cccc(O)c1)c1ccc(O)c(C)c1O — inhibition (enzyme activity; inhibitor; 0.1 µM): -5.5%
